In ChEMBL document CHEMBL1124076, “125I-labeled 8-phenylxanthine derivatives: antagonist radioligands for adenosine A1 receptors” (J Med Chem, 1988):

How the values were obtained:
Adenosine receptor A1 [1] = target: T1, Adenosine receptor A1 (Rattus norvegicus, UniProt P25099)
T1 sequence (P25099 whole entry): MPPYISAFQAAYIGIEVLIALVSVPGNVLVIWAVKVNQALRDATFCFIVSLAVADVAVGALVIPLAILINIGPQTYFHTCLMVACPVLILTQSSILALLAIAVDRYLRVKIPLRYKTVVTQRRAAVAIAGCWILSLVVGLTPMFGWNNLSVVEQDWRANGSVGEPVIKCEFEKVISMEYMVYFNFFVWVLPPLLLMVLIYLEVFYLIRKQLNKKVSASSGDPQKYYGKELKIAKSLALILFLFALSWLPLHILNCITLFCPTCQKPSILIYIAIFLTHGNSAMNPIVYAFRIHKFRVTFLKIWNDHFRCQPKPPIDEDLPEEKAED

Adenosine A2 receptor = Adenosine A2 receptor (Homo sapiens, UniProt P29275+P29274); assay: Inhibition of NECA binding to adenosine A2 receptor mediates reduced adenylate cyclase activity in human platelets
Adenosine receptor A1 [2] = target: T2, Adenosine receptor A1 (Bos taurus, UniProt P28190); assay: Displacement of [125-I]-labeled aminobenzyl adenosine binding to adenosine A1 receptor of bovine brain membranes; format: cell membranes
T2 sequence (P28190 whole entry): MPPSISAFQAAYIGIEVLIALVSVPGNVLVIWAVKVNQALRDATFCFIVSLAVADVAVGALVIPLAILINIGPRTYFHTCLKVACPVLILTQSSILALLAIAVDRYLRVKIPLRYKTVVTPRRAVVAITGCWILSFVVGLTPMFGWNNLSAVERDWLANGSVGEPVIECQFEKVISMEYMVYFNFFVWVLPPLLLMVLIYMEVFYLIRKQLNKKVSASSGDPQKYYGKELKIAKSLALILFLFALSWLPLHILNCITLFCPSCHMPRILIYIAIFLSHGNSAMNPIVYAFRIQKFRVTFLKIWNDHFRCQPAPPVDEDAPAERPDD
How it was run: (§1)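 Bovine cerebral cortex membranes, pretreated with EDTA, at 0.5 mg protein/mL in 10 mM HEPES, 1 mM EDTA, 0.1 mM benzamidine, pH 7.4. Incubated 2-3 h at 21 °C, then filtered and washed with ice-cold 10 mM Tris-HCl pH 7.4. Nonspecific binding by 100 μM PIA, 1 mM theophylline or 1 μM IIIa.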

Adenosine receptor A1 [3] = target: T1, Adenosine receptor A1; assay: Binding affinity to adenosine A1 receptor of rat brain membranes with 1 M NaCl by inhibition of [125-I]-IIIa binding
Adenosine receptor A1 [4] = target: T2, Adenosine receptor A1; assay: Binding affinity for adenosine A1 receptor as inhibition of [125-I]-labeled aminobenzyl adenosine binding to bovine brain membranes; format: cell membranes
How it was run: as §1

Adenosine receptor A1 [5] = target: T2, Adenosine receptor A1; assay: Binding affinity for adenosine A1 receptor using [125-I]-labeled aminobenzyl adenosine in bovine brain membranes; format: cell membranes
How it was run: as §1

| SMILES | IC50 (Adenosine receptor A1 [1]) [nM] | Ki (Adenosine A2 receptor) [µM] | Kd (Adenosine receptor A1 [2]) [nM] | IC50 (Adenosine receptor A1 [3]) [nM] | Kd (Adenosine receptor A1 [4]) [nM] | Kd (Adenosine receptor A1 [5]) [nM] |
| --- | --- | --- | --- | --- | --- | --- |
| CCCn1c(=O)c2nc(-c3ccc(OCC(=O)O)cc3)[nH]c2n(CCc2ccc(N)c(I)c2)c1=O |  | 5.3 | 29 |  |  |  |
| CCCn1c(=O)c2nc(-c3ccc(OCC(=O)O)cc3)[nH]c2n(Cc2ccc(N)c(I)c2)c1=O | 37 | 0.7 | 37 | 3 |  |  |
| Nc1ccc(CCn2c(=O)c3nc(-c4ccc(OCC(=O)O)cc4)[nH]c3n(CCc3ccc(N)cc3)c2=O)cc1 |  | > 100 | 3590 |  |  |  |
| CCCn1c(=O)c2nc(-c3ccc(OCC(=O)O)cc3)[nH]c2n(Cc2ccc(N=[N+]=[N-])c(I)c2)c1=O |  | 2.1 |  |  |  | 55 |
| CCCn1c(=O)c2nc(-c3ccc(OCC(=O)O)cc3)[nH]c2n(CCc2ccc(N)cc2)c1=O | 37 | 11.5 | 60 | 3.4 |  |  |
| CCCn1c(=O)n(Cc2ccc(N=[N+]=[N-])c(I)c2)c(=O)c2[nH]c(-c3ccc(OCC(=O)O)cc3)nc21 |  | 5.3 |  |  | 960 |  |
| CCCn1c(=O)c2nc(-c3ccc(OCC(=O)O)cc3)[nH]c2n(CCc2ccc(N=[N+]=[N-])c(I)c2)c1=O |  | 5.4 | 24 |  |  |  |
| CCCn1c(=O)n(CCc2ccc(N=[N+]=[N-])c(I)c2)c(=O)c2[nH]c(-c3ccc(OCC(=O)O)cc3)nc21 |  | 12.3 |  |  | 2860 |  |
| CCCn1c(=O)c2nc(-c3ccc(OCC(=O)O)cc3)[nH]c2n(Cc2ccc(N)cc2)c1=O | 64 | 1 | 32 | 3.4 |  |  |

Results, then the compound that gave them:

| IC50 (Adenosine receptor A1 [1]) [nM] | Ki (Adenosine A2 receptor) [µM] | Kd (Adenosine receptor A1 [2]) [nM] | IC50 (Adenosine receptor A1 [3]) [nM] | Kd (Adenosine receptor A1 [4]) [nM] | Kd (Adenosine receptor A1 [5]) [nM] | SMILES |
| --- | --- | --- | --- | --- | --- | --- |
| 44 | 23 | 44 | 5.2 |  |  | CCCn1c(=O)n(Cc2ccc(N)cc2)c(=O)c2[nH]c(-c3ccc(OCC(=O)O)cc3)nc21 |
|  | 20 | 3100 |  |  |  | CCCn1c(=O)n(CCc2ccc(N)c(I)c2)c(=O)c2[nH]c(-c3ccc(OCC(=O)O)cc3)nc21 |
|  | 1.8 | 160 |  |  |  | CCCn1c(=O)n(Cc2ccc(N)c(I)c2)c(=O)c2[nH]c(-c3ccc(OCC(=O)O)cc3)nc21 |
|  |  |  |  | 17 |  | CCCn1c(=O)c2[nH]c(-c3ccc(OCC(=O)O)cc3)nc2n(CCC)c1=O |
|  | 11.5 | 2300 |  |  |  | CCCn1c(=O)n(CCc2ccc(N)cc2)c(=O)c2[nH]c(-c3ccc(OCC(=O)O)cc3)nc21 |
